# Laboratory results: ChEMBL document CHEMBL1140003, “Bivalent ligand approach on 4-[2-(3-methoxyphenyl)ethyl]-1-(2-methoxyphenyl)piperazine: synthesis and binding affinities for 5-HT(7) and 5-HT(1A) receptors” (Bioorg Med Chem, 2007)
# How the values were obtained:
# [1] = target: 5-hydroxytryptamine receptor 7 (Rattus norvegicus, UniProt P32305); test: Displacement of [3H]LSD from rat recombinant 5HT7 receptor expressed in HEK293 cells; type: cell-based
# Procedure, shortened: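 Membranes (30 µg) incubated 60 min at 37 °C with 2.5 nM [3H]LSD and 6–9 test concentrations in 50 mM Tris, 10 mM MgCl2, 0.5 mM EDTA, pH 7.4. Stopped by GF/A filtration (0.5% PEI pre-soak), cold-buffer washes; nonspecific binding defined by 10 µM 5-CT. Ki by nonlinear curve fit and Cheng–Prusoff; mean ± SEM of three experiments in triplicate.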
# [2] = target: 5-hydroxytryptamine receptor 1A (Homo sapiens) (UniProt P08908); test: Displacement of [3H]-8-OH-DPAT from human recombinant 5HT1A receptor expressed in HEK293 cells
# Sequence of 5-hydroxytryptamine receptor 1A (Homo sapiens) (P08908 whole entry, looked up): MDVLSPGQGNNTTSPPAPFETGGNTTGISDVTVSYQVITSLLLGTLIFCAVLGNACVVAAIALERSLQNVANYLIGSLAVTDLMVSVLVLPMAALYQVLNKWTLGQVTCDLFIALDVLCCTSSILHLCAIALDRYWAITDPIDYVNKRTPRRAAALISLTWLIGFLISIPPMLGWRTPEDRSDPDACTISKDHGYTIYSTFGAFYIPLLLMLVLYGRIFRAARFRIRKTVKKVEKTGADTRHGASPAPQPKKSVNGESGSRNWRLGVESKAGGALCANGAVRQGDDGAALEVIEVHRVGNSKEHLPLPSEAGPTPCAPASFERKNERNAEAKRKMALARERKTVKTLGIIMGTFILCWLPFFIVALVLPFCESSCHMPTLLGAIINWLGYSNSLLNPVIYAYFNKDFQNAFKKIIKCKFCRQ
# Sequence of 5-hydroxytryptamine receptor 7 (P32305 whole entry): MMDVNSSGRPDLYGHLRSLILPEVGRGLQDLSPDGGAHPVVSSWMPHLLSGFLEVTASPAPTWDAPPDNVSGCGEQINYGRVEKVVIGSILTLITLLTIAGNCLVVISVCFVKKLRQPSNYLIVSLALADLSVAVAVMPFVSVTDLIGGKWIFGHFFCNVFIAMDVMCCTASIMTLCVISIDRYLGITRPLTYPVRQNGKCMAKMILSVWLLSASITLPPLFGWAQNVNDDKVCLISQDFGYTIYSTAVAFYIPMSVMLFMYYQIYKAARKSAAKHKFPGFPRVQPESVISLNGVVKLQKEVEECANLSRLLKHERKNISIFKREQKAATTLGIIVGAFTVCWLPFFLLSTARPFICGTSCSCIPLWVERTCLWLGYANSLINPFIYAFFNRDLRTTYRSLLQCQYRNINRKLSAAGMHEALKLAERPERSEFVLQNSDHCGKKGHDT
SMILES,Ki [1] [nM],Ki [2] [nM]
COc1ccccc1N1CCN(CCc2cccc(OCCCCCCCCCCOc3cccc(CCN4CCN(c5ccccc5OC)CC4)c3)c2)CC1,258,28.3
COc1ccccc1N1CCN(CCc2cccc(OCCCCCCOc3cccc(CCN4CCN(c5ccccc5OC)CC4)c3)c2)CC1,42.6,1.6
COc1ccccc1N1CCN(CCc2cccc(OCCCCCCCCCCCCOc3cccc(CCN4CCN(c5ccccc5OC)CC4)c3)c2)CC1,,253
COc1ccccc1N1CCN(CCc2cccc(OC(=O)COCC(=O)Oc3cccc(CCN4CCN(c5ccccc5OC)CC4)c3)c2)CC1,43,2.74
COc1ccccc1N1CCN(CCc2cccc(OCCCCCCCCOc3cccc(CCN4CCN(c5ccccc5OC)CC4)c3)c2)CC1,573,4.8

# Continued, values first:
Ki [1] [nM],Ki [2] [nM],SMILES
120,1.74,COc1ccccc1N1CCN(CCc2cccc(OCCCCCOc3cccc(CCN4CCN(c5ccccc5OC)CC4)c3)c2)CC1
25,5.6,COc1ccccc1N1CCN(CCc2cccc(OCCCOc3cccc(CCN4CCN(c5ccccc5OC)CC4)c3)c2)CC1
37,0.62,COc1ccccc1N1CCN(CCc2cccc(OCCOCCOc3cccc(CCN4CCN(c5ccccc5OC)CC4)c3)c2)CC1
28.5,0.9,COc1ccccc1N1CCN(CCc2cccc(OCCCCOc3cccc(CCN4CCN(c5ccccc5OC)CC4)c3)c2)CC1
41.1,2.2,COc1ccccc1N1CCN(CCc2cccc(OCCOc3cccc(CCN4CCN(c5ccccc5OC)CC4)c3)c2)CC1
